Bioassay records: PubChem BioAssay, several laboratories
Myeloid diff 2 = promotes myeloid progenitor differentiation | ER-HoxA9 myeloid progenitors, lysozyme-GFP differentiation, flow cytometry | calls only at 10 µM | 1% of 360,000 active | AID 624256;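 active means normalized GFP-positive differentiation at or above the plate's own cutoff, the solvent-only control mean plus 3 SD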;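 further: cells exposed to compound for four days before flow analysis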
EBI2 block = EBI2 (human) antagonism. inhibition, % at 5 µM. EBI2 beta-arrestin recruitment, luminescence, 7a,25-OHC stimulated. P32249. 0.81% of 360,000 active; in the data active means inhibition above about 38%;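 further: enzyme fragment complementation signal reports receptor beta-arrestin coupling in cells; 0% = agonist plus DMSO wells and 100% = wells without agonist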
MC4R antag cAMP = human MC4R antagonism in cAMP assay; MC4R-expressing cells, MTII-stimulated cAMP, LANCE TR-FRET; inhibition, % at 6.5 µM; 0.48% of 360,000 active; AID 540295;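 active means inhibition above its plate's cutoff, the mean of tested wells on that plate plus 3 SD, cut at about 29% in these data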;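 further: 0% = Melanotan II alone and 100% = Melanotan II plus saturating MCL0020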
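Material: U2OS-MC4R stable cell line | Reagent: Melanotan II challenge after compound preincubation | Doses: One concentration, 6.5 µM nominal | Incubation: 30-min compound preincubation, 1-h Melanotan II challenge, 1-h detection, room temperature | Signal: TR-FRET cAMP assay | Replicates: One well per compound, no replicates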
Exocytosis inh = lytic granule exocytosis inhibition; AID 651702; TALL-104 LAMP-1 surface exposure, flow cytometry; cells stimulated with thapsigargin and PMA; inhibition, % at 10 µM; 0.66% of 360,000 active;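 active means inhibition above about 55%, limit read from the data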
MC4R barr agon = agonists of human melanocortin 4 receptor (MC4R) beta-arrestin | 0.98% of 360,000 active | U2OS MC4R beta-arrestin complementation, luminescence; percent of melanotan II response, DMSO zero | P32245 | activation, % at 8.9 µM | AID 540308;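 active means activation above a per-plate cutoff, the mean activation of sample wells on that plate plus 3 SD, cut at about 8% in these data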
MC4R barr conf = human MC4R beta-arrestin agonism confirmation; activation, % at 8.9 µM; U2OS MC4R beta-arrestin recruitment, luminescence; scaled DMSO 0%, Melanotan II 100%; 31% of 2,400 active; shares compounds with MC4R barr agon; AID 602192;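 active means mean activation across replicates above the hit cutoff set in the earlier primary screen, cut at about 8% in these data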
MOR DOR agonist = OPRM1-OPRD1 heterodimer agonism counter-screen; activation, % at 9.2 µM; U2OS PathHunter beta-arrestin, beta-gal luminescence; percent of deltorphin B response, DMSO zero; shares compounds with MC4R barr agon; 5.8% of 2,400 active;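 active means mean activation across replicates exceeds the hit threshold derived in the earlier primary screen, cut at about 18% in these data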;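 further: 100% = deltorphin B at 0.9 µM final and 0% = DMSO alone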
Target sequence (P35372 whole entry, looked up): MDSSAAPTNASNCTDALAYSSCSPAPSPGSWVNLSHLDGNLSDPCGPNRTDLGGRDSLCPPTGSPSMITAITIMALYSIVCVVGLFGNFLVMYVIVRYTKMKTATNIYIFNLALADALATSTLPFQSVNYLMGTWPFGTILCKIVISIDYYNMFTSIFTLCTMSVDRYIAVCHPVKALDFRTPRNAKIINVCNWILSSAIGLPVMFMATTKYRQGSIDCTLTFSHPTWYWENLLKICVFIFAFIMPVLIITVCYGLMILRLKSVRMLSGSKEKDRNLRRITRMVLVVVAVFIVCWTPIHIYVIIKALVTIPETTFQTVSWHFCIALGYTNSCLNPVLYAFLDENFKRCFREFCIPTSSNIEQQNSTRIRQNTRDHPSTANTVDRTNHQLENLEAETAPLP
Target sequence (P41143 whole entry, looked up): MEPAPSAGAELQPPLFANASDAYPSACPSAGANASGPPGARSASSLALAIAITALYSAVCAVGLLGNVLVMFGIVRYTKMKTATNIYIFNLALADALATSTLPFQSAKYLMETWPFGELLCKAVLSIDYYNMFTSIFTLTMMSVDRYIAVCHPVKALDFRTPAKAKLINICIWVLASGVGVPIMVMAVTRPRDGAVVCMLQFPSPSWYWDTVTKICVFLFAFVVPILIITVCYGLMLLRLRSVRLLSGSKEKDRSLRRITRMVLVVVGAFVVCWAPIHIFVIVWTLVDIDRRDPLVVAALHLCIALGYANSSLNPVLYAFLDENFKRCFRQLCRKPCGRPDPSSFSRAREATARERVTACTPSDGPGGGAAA
* = called active by the depositor. Hits are enriched below; roughly 3.7% of the tested compounds scored in any of these assays.

How did COc1cc(OC)c(OC)cc1/C=N/NC(=O)c1cc(-c2cccn2C)n[nH]1 do in these assays?
Myeloid diff 2: inactive; EBI2 block: -2; MC4R antag cAMP: -2; Exocytosis inh: -1; MC4R barr agon: 0

What do the screens show for `CCCn1cc([C@@H]2C[C@H]3CN(Cc4cccc(Cl)c4)C(=O)[C@]34CCCN24)c(C)n1`?
Myeloid diff 2: inactive; EBI2 block: 4; MC4R antag cAMP: 10; Exocytosis inh: 4; MC4R barr agon: -1

How did FC(F)(F)c1cccc(N2CCN(C(=S)NC3CCCCC3)CC2)c1 do in these assays?
Myeloid diff 2: inactive; EBI2 block: 6; MC4R antag cAMP: 1; Exocytosis inh: 2; MC4R barr agon: 0

Results for Cc1cnc(CN2CCc3c([nH]c4ccccc34)C2CC(C)C)[nH]1 (centres undefined) ?
Myeloid diff 2: inactive; EBI2 block: 6; MC4R antag cAMP: 15; Exocytosis inh: 11; MC4R barr agon: 1

Results for O=S(=O)(c1ccc2nc(-c3ccccc3)[nH]c2c1)N1CCN(c2ccc(Cl)cc2)CC1 ?
Myeloid diff 2: inactive; EBI2 block: 2; MC4R antag cAMP: 6; Exocytosis inh: 2; MC4R barr agon: 11*; MC4R barr conf: 5; MOR DOR agonist: 5

Results for O=C(CNC(=S)NC(=O)c1ccccc1Br)c1ccccc1 ?
Myeloid diff 2: inactive; EBI2 block: 9; MC4R antag cAMP: 1; Exocytosis inh: 6; MC4R barr agon: 21*; MC4R barr conf: 0; MOR DOR agonist: 4

How did COc1ccc(-c2ccc3c(c2)S(=O)(=O)c2cccc(C(=O)NCc4cc(C)oc4C(F)(F)F)c2C3=O)cc1OC do in these assays?
Myeloid diff 2: inactive; EBI2 block: -7; MC4R antag cAMP: 12; Exocytosis inh: 16; MC4R barr agon: 12*; MC4R barr conf: 27*; MOR DOR agonist: 12

How did O=C(CCN1C(=O)S/C(=C\c2cccs2)C1=O)NC1=NCCS1 do in these assays?
Myeloid diff 2: inactive; EBI2 block: 0; MC4R antag cAMP: -5; Exocytosis inh: 4; MC4R barr agon: -2

How did CCOc1ccc2nc(NC(=O)CS(=O)(=O)c3ccc(C)cc3)sc2c1 do in these assays?
Myeloid diff 2: inactive; EBI2 block: -10; MC4R antag cAMP: -10; Exocytosis inh: -1; MC4R barr agon: 11*; MC4R barr conf: 5; MOR DOR agonist: 8

How did Clc1ccc(-c2csc(-c3cccnc3)n2)s1 do in these assays?
Myeloid diff 2: inactive; EBI2 block: 9; MC4R antag cAMP: -1; Exocytosis inh: 2; MC4R barr agon: 1

How did O=C(Cn1nc(C(=O)O)c2ccccc2c1=O)Nc1cc(Cl)cc(Cl)c1 do in these assays?
Myeloid diff 2: inactive; EBI2 block: 5; MC4R antag cAMP: 2; Exocytosis inh: -6; MC4R barr agon: 12*; MC4R barr conf: 0; MOR DOR agonist: 5

What do the screens show for `CCOc1ccc(NC(=O)c2cccs2)c([N+](=O)[O-])c1`?
Myeloid diff 2: inactive; EBI2 block: -3; MC4R antag cAMP: -3; Exocytosis inh: 0; MC4R barr agon: 18*; MC4R barr conf: 2; MOR DOR agonist: 9

What do the screens show for `OC1(C#Cc2c(-c3ccsc3)oc3ccc(N4CCOCC4)cc23)CCCCC1`?
Myeloid diff 2: inactive; EBI2 block: 7; MC4R antag cAMP: 19; Exocytosis inh: -8; MC4R barr agon: 13*; MC4R barr conf: 8; MOR DOR agonist: 5

What do the screens show for `CCCc1cnc(Nc2nc(C(N)Cc3ccc(C(F)(F)F)cc3)cs2)nc1` (centres undefined)?
Myeloid diff 2: inactive; EBI2 block: -5; MC4R antag cAMP: 27; Exocytosis inh: 30; MC4R barr agon: 15*; MC4R barr conf: 14*; MOR DOR agonist: 6

How did Cc1ccc(C(=O)O/N=C\c2ccc(N3CCOCC3)c([N+](=O)[O-])c2)cc1 do in these assays?
Myeloid diff 2: inactive; EBI2 block: 16; MC4R antag cAMP: -2; Exocytosis inh: 3; MC4R barr agon: -2

Results for C1CCC(C(CC2CCCCN2)C2CCCCC2)CC1 (centres undefined) ?
Myeloid diff 2: inconclusive; EBI2 block: -3; MC4R antag cAMP: 14; Exocytosis inh: 19; MC4R barr agon: 11*; MC4R barr conf: 12*; MOR DOR agonist: 13

What do the screens show for `CCCc1nnc(SCC(=O)NC2CCCC2)n1CCOC`?
Myeloid diff 2: inactive; EBI2 block: 7; MC4R antag cAMP: 8; Exocytosis inh: -10; MC4R barr agon: -1

Results for Cc1ccc([N+](=O)[O-])cc1NC(=O)c1ccc(CSc2ccccc2)cc1 ?
Myeloid diff 2: inactive; EBI2 block: 3; MC4R antag cAMP: 5; Exocytosis inh: -4; MC4R barr agon: 14*; MC4R barr conf: 7; MOR DOR agonist: 4

How did COc1ccc(C(=O)NC(=S)Nc2ccc3c4c(cccc24)CC3)cc1OC do in these assays?
Myeloid diff 2: inactive; EBI2 block: 4; MC4R antag cAMP: -4; Exocytosis inh: -4; MC4R barr agon: 13*; MC4R barr conf: 7; MOR DOR agonist: 2

How did CCCC(=O)NC(NC(=S)Nc1ccc(S(N)(=O)=O)cc1)C(Cl)(Cl)Cl (centres undefined) do in these assays?
Myeloid diff 2: inactive; EBI2 block: -11; MC4R antag cAMP: 16; Exocytosis inh: 32; MC4R barr agon: -1

What do the screens show for `Cc1noc(C)c1CSCC(=O)N(C)CC(=O)Nc1ccccc1Br`?
Myeloid diff 2: inactive; EBI2 block: -3; MC4R antag cAMP: 8; Exocytosis inh: 0; MC4R barr agon: -2

Results for O=C(NCc1ccc(C(F)(F)F)cc1)C1CC(c2ccc(C(F)(F)F)cc2)=NO1 (centres undefined) ?
Myeloid diff 2: inactive; EBI2 block: 1; MC4R antag cAMP: -7; Exocytosis inh: -2; MC4R barr agon: 12*; MC4R barr conf: 2; MOR DOR agonist: 7

Results for CCOc1ccc(NC(=O)CSc2nc(-c3cccs3)cc(C(F)(F)F)n2)c([N+](=O)[O-])c1 ?
Myeloid diff 2: inactive; EBI2 block: -19; MC4R antag cAMP: -7; Exocytosis inh: 0; MC4R barr agon: 16*; MC4R barr conf: 26*; MOR DOR agonist: 7

Results for Nc1cc2c(cc1Cl)-c1ccc(Cl)cc1C2 ?
Myeloid diff 2: inactive; EBI2 block: -13; MC4R antag cAMP: 0; Exocytosis inh: 0; MC4R barr agon: 1

Results for C=CCSc1nnc(-c2cccc3ccccc23)o1 ?
Myeloid diff 2: inactive; EBI2 block: -14; MC4R antag cAMP: -1; Exocytosis inh: 0; MC4R barr agon: 2
